Compound activity deposited in PubChem BioAssay by several laboratories.
Hck-Nef inh = blocks Nef-activated human Hck kinase; Recombinant Hck-YEEI plus Nef, Z-Lyte FRET kinase assay; AID 463187; 220,000 tested, 0.68% active; inhibition, % at 20 µM; P08631;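 active = Hck-Nef kinase inhibition above about 50%, limit read from the data; inactive = inhibition below that limit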;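 also: 0% = DMSO with Hck plus Nef and 100% = Hck alone without Nef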
14-3-3 Bad PPI = disrupts binding of bovine 14-3-3 zeta to phospho-Bad peptide. P63103. TR-FRET 14-3-3zeta/Dy647-pBad peptide displacement, 1 h. inhibition, % at 21.7 µM. 220,000 tested, 0.71% active. AID 781;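 active = inhibition above about 70%, limit read from the data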;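 also: 0% = full 14-3-3 plus peptide FRET controls and 100% = background without 14-3-3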
Target sequence (P63103 whole entry, looked up): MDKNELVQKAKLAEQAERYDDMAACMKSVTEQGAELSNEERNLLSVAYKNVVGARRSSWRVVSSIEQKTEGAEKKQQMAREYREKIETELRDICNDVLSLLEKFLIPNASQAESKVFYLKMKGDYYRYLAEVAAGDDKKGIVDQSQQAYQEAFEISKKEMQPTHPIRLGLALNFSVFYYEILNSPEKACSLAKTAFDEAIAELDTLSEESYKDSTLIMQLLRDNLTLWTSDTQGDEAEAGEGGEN
TbHK1 inh = blocks Trypanosoma brucei hexokinase 1 activity | AID 1430 | inhibition, % at 10 µM | 220,000 tested, 0.11% active | recombinant TbHK1, G6PDH-coupled NADH A340;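 active = inhibition of 50% or more in the single-dose primary screen; inactive = inhibition below 50%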
RanGTP-Impb inh = inhibitors of RanGTP-importin-beta interaction, primary screen, biochemical, FRET, CFP-Ran, YFP-importin-beta, homogeneous; cell-free CFP-Ran/YFP-importin-beta FRET ratio; inhibition, % (test concentration not listed); 300,000 tested, 1.1% active;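 active = more than half of the replicate wells show a fall in the fluorescence ratio signal beyond about 16%, limit read from the data, passing the limit was not always enough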;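 also: 0% = DMSO wells and 100% = Ran loaded with GDP instead of GTP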
Runt-CBFb FRET = inhibitors of human RUNX1 Runt domain binding to CBFb. 220,000 tested, 0.46% active. AID 1496. inhibition, % at 20 µM. Cerulean-Runt/Venus-CBFb FRET ratio 530/480, 1 h;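 active = inhibition over about 50% at 20 µM in the single-dose screen, limit read from the data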;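 also: 0% = DMSO wells and 100% = excess unlabeled CBFb competitor control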
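Measured by: fluorescence energy transfer, 422 nm excitation, 530/480 nm emission; test system: Cerulean-tagged RUNX1 Runt domain (FRET donor) fusion protein; buffer or medium: Tris pH 7.5 buffer with BSA; compound: one dose, 20 µM compound, 1% DMSO; times: two 1 h room-temperature incubations shielded from light; benchmarks: unlabeled CBFb 5 µM, positive control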
Runt-SMMHC FRET = blocks binding of human RUNX1 Runt domain to CBFb-SMMHC; Q01196+Q13951; Cerulean-Runt/Venus-CBFb-SMMHC FRET ratio 530/480, 1 h; inhibition, % at 20 µM; 220,000 tested, 0.74% active; AID 1434;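 active = mean inhibition across duplicate retests at 20 µM reaching about 50%, limit read from the data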;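 also: 0% = DMSO wells and 100% = wells with excess untagged CBFb-SMMHC; inhibitors lower the FRET ratio by blocking Runt binding to CBFb-SMMHC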
Hck-Nef confirm = Hck-Nef kinase inhibition, confirmation | shares compounds with Hck-Nef inh | Recombinant Hck-YEEI:Nef, Z-Lyte FRET kinase assay | calls only at 10 µM | 1,300 tested, 28% active | AID 463188;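 active = average inhibition of at least 50%, with Z-scores no higher than 3 in both the phospho-tyrosine peptide and fluorescence counterscreens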
* marks the source's active call; other numbers are inactive results; i = inactive; ? = inconclusive; . = no result shown; + = active, no number; [ ] = dose if it differs, or a comment. Most compounds without a hit are left out; they make up all but 2.2% or so of the library.

SMILES	Hck-Nef inh	14-3-3 Bad PPI	TbHK1 inh	RanGTP-Impb inh	Runt-CBFb FRET	Runt-SMMHC FRET	Hck-Nef confirm
Cc1ccc(N2CC(C(=O)Nc3nnc(SCC(=O)Nc4cc(C)on4)s3)CC2=O)cc1 (stereo not given)	8.9	-2.5	11.9	-2.2	-5.3	-5.0	.
COC(=O)c1c(NC(=O)Cc2ccccc2)sc2c1CCN(C(C)C)C2	.	.	.	0.7	.	.	.
N#C/C(=C\c1ccc(OC(=O)c2cccs2)cc1)c1nc2ccccc2[nH]1	56.8*	-17.4	13.0	5.5	-0.2	-25.1	+
CCCCCCCCCCS(=O)(=O)N/N=C/c1ccc(O)cc1	-1.2	-3.0	4.0	-0.4	-6.0	-1.9	.
CCOC(=S)SCc1cn2ccc(C)cc2n1	6.9	1.3	-3.6	20.6*	4.0	-7.3	.
COc1ccc2nc3c(cc2c1)c(NC(=O)C1CCCO1)nn3CC(C)C (stereo not given)	59.4*	-5.3	43.3	119.1*	11.9	60.9*	i
CCOC(=O)Cc1csc(/N=C/c2c(O)n(-c3ccc(C)c(C)c3)c(=O)c3ccccc23)n1	5.9	5.7	5.9	-1.6	-81.6	61.6*	.
COc1cccc(NC(=O)NCc2c(-c3ccccc3)noc2C)c1	4.5	0.1	-4.2	1.1	0.9	0.9	.
C=CCN(CC=C)C(=O)c1cc(Cl)ccc1[N+](=O)[O-]	64.4*	-3.8	18.5	0.4	0.7	-1.9	i
CCN(CC)C(=O)c1cc2c(=O)n3cccc(C)c3nc2n1C	46.2	.	-19.6	-4.1	3.0	2.4	.
O=C(CCc1ccc(O)cc1)N/N=C/c1coc2ccccc2c1=O	66.7*	1.8	-23.0	2.3	-0.1	2.8	+
Cc1cc(C)c2nc(-c3ccccn3)cc(C(=O)Nc3ccc(S(=O)(=O)Nc4onc(C)c4C)cc3)c2c1	71.0*	15.4	3.1	-4.4	2.9	-13.8	+
Cc1ccc2nc3c(cc(S(=O)(=O)c4ccccc4)c(=N)n3Cc3ccco3)c(=O)n2c1	36.6	5.2	-10.2	?	18.6	92.3*	.
COc1ccc(Nc2ncnc3c2cnn3Cc2ccccc2)cc1	7.6	.	-1.3	-1.8	-1.5	0.3	.
COC(=O)c1ccc(Nc2c([N+](=O)[O-])c(=O)oc3ccccc23)cc1	4.3	7.3	-15.7	4.2	-1.6	-2.8	.
O=C(N/N=C/c1ccc(-c2ccc(Cl)c(C(=O)O)c2)o1)c1cc2c(ccc3ccccc32)o1	71.7*	56.8	-30.6	8.0	12.7	80.3*	+
COc1ccc(C2=NN(C(=O)CCCC(=O)O)C(c3cn(-c4ccccc4)nc3-c3ccccc3)C2)cc1 (stereo not given)	108.8*	6.2	8.0	7.1	3.3	-2.6	+
O=C(c1ccccc1[N+](=O)[O-])N1CCC(Cc2ccccc2)CC1	-0.7	-0.5	-3.2	-1.5	2.2	2.1	.
CNC(=O)c1cc2c(=O)n3cc(C)ccc3nc2n(Cc2ccco2)c1=N	.	.	.	.	88.1*	41.9	.
COc1ccc(C2=CC3=C(Br)C(=O)C(C)(O)C(=O)C3=CO2)cc1 (stereo not given)	95.2*	7.3	-6.5	-2.3	-3.9	2.2	+
C=CCSc1nc2sc(C)c(C)c2c(=O)n1N	1.7	3.3	-6.3	0.4	-2.6	-2.6	.
CCOc1ccc(/C=C2\SC(=S)N(NS(=O)(=O)c3ccc(C)cc3)C2=O)cc1OC	50.6*	2.7	6.7	2.4	-9.9	-13.4	+
COc1ccc(CCNC(=O)C2CCN(S(=O)(=O)N3CC(C)CC(C)C3)CC2)cc1OC (stereo not given)	2.3	11.1	53.4*	0.9	-3.4	3.0	.
CC1CCCN(Cc2c(O)ccc3c4c(c(=O)oc23)CCCC4)C1 (stereo not given)	64.4*	-4.1	-33.3	10.4	44.6	78.7*	.
COc1ccc(-c2nn(-c3ccccc3)cc2/C=C2/SC(=S)N(CCC(=O)O)C2=O)cc1	.	.	.	-6.6	.	.	.
SMILES	Hck-Nef inh	14-3-3 Bad PPI	TbHK1 inh	RanGTP-Impb inh	Runt-CBFb FRET	Runt-SMMHC FRET	Hck-Nef confirm
COCCNc1cc(C)nc2c3c(C)cc(C)nc3nn12	57.1*	3.2	-19.5	49.8*	33.1	73.4*	.
CCOC(=O)C1C(=O)C=C(c2ccc(C)cc2)CC1c1ccco1 (stereo not given)	-1.8	-0.6	-6.3	?	10.2	10.1	.
CCN1CCN(c2nc3ccccc3nc2C(C#N)S(=O)(=O)c2ccc(C)c(C)c2)CC1 (stereo not given)	-3.2	0.8	-13.4	75.2*	1.5	23.3	.
CC(C)c1ccc(N(CC(=O)NC2CCCC2)C(=O)CCC(=O)Nc2ccccn2)cc1	.	.	.	1.8	.	.	.
Cc1cc2c(n1-c1ccc(Br)cc1)CC(C)(C)CC2=O	99.3*	-7.9	10.7	0.8	-3.1	1.4	i
Cc1ccc(NC(=O)CN(C)CC(=O)Nc2ccc(N3CCOCC3)cc2)c([N+](=O)[O-])c1	3.5	-15.4	19.8	-1.8	1.4	-6.8	.
Nc1c(C(=O)NC2CC2)sc2nc3c(c(-c4ccco4)c12)CC/C3=C/c1ccco1	85.3*	-8.1	-9.6	.	27.4	-18.8	i
CCCN(CCC)C(=O)c1oc2ccccc2c1NC(=O)Cc1cccc(OC)c1	.	.	.	0.6	.	.	.
Cc1cc(-c2csc(NC(=O)c3ccc(=O)[nH]c3)n2)c(C)n1Cc1ccco1	81.2*	44.8	-12.1	-4.4	20.1	-7.9	i
O=C(CSc1nnc(C2CCCCC2)o1)Nc1ccccc1Cl	.	.	.	-0.2	.	.	.
CC1CN(C(=O)c2cc3c(=O)n4ccccc4nc3n2C)CC(C)O1 (stereo not given)	.	.	.	5.8	.	.	.
COc1cc(/C=C2\SC(=O)N(CC(=O)Nc3ccccc3F)C2=O)cc(Cl)c1O	.	.	.	-8.5	.	.	.
CCc1cccc(C)c1NC(=S)N(CCN(C)C)Cc1cccs1	-9.1	-4.4	5.5	53.8*	1.5	1.6	.
N/C(=N\OC(=O)/C=C/c1ccccc1)c1ccccn1	-48.0	-1.5	-2.6	-0.4	0.9	-0.3	.
Cc1ccc(Oc2ccc(C(F)(F)F)cc2[N+](=O)[O-])c([N+](=O)[O-])n1	51.8*	-0.5	1.0	-2.1	0.9	-0.4	i
O=C(CSc1ccccc1)N1CCCC(N2CCN(c3ccccc3)CC2)C1 (stereo not given)	.	.	.	1.6	.	.	.
Nc1cc2ccncc2c2ccccc12	52.4*	5.2	-22.4	11.2	11.5	27.9	i
CS(=O)(=O)N(CC(=O)N/N=C/c1ccc(OCC(=O)N2CCOCC2)cc1)c1ccccc1Cl	128.9*	-16.9	30.3	-4.7	-2.0	0.4	i
COc1ccc(-c2ocnc2C(=O)N2CCN(C(c3ccccc3)c3ccccc3)CC2)cc1	23.9	-8.2	-5.5	?	-4.6	-5.5	.
